# Experimental data from ChEMBL document CHEMBL3393016, “Development of novel Asf1-H3/H4 inhibitors” (Bioorg Med Chem Lett, 2015).
# Calls of active or inactive are those of the source. The rule behind the calls is not given here.
# Assays:
# Histone chaperone ASF1A [1] = target: T1, Histone chaperone ASF1A (Homo sapiens, UniProt Q9Y294); test: Inhibition of His-tagged human Asf1a binding with H3/H4 assessed as fluorescence intensity after 30 mins by ALPHA assay
# MDA-MB-231 = test: Cytotoxicity against human MDA-MB-231 cells assessed as inhibition of cell viability at 24 uM after 24 hrs by trypan blue exclusion assay; type: functional, cell-based
# Procedure, shortened: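 MDA-MB-231 cells grown to 80% confluence, seeded at 1.5 × 10^5 cells/mL and incubated overnight. Medium then replaced with serum-free medium containing drug at 24 μM. After 1 h, FBS added to each well. Viable cell density counted by trypan blue exclusion after a further 24 h. Viability expressed as percent of DMSO-only control.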
# Histone chaperone ASF1A [2] = target: T1, Histone chaperone ASF1A; test: Inhibition of globular core domain of Asf1 (unknown origin) binding with H3/H4 after 15 to 30 mins by ELISA assay
# Procedure, shortened: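 Wells coated with H3/H4 dimer at 1 μg/mL in PBS-T at 4°C overnight, then blocked with 5% milk in PBS-T. Asf1 globular core at 5 μM preincubated with compound at 100 μM (or various concentrations) for 1 h at 4°C. Samples diluted in 10 mM Tris pH 7.9, 1 mM DTT and bound to plate 1 h at room temperature. Bound Asf1 detected with anti-Asf1 and HRP secondary antibodies, then TMB for 15–30 min; OD read at 450 nm.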
# T1 sequence (Q9Y294 whole entry): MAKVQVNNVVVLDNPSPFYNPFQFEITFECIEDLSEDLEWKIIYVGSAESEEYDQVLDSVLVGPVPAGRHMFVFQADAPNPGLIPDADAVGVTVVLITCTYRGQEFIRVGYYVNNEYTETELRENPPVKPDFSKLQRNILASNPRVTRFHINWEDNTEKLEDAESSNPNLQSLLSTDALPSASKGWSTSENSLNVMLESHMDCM
Structure (SMILES),IC50 (Histone chaperone ASF1A [1]) [µM],inhibition (MDA-MB-231),other results
CCN(CC)C(=O)c1cc(-c2ccc(OC)cc2)nc2ccccc12,–,inactive,–
COc1cc(/C=N/NC(=O)c2ccc(NC(C)=O)nc2)cc(Br)c1O,> 100,–,–
COc1ccc(-c2cc(C(=O)N(C)C)c3ccccc3n2)cc1,–,inactive,–
O=C(N/N=C/c1ccncc1)c1ccc(NC(=O)c2ccccc2)cc1,> 100,–,–
COc1cc(C2C(Cl)C(=O)N2NC(=O)c2ccc(N)cc2)cc(Br)c1O (configuration not stated),–,–,inhibition (Histone chaperone ASF1A [2]): Active
COc1ccc(-c2cc(C(=O)N3CCCCC3)c3ccccc3n2)cc1,–,inactive,–
COc1ccc(-c2cc(C(=O)NCCO)c3ccccc3n2)cc1,–,inactive,–
COc1cc(/C=N/NC(=O)c2ccncc2)cc(Br)c1O,> 100,–,–
COc1ccc(-c2cc(C(=O)C3CCCCN3)c3ccccc3n2)cc1 (configuration not stated),–,inactive,–
COc1cc(/C=N/NC(=O)c2ccc(NC(C)=O)cc2)cc(Br)c1O,> 100,–,–
COc1ccc(-c2cc([C@@H](O)[C@@H]3CCCCN3)c3ccccc3n2)cc1 (racemic),–,Active,inhibition (Histone chaperone ASF1A [2]): Active
COc1cc(/C=N/NC(=O)C2CCOCC2)cc(Br)c1O,> 100,–,–
COc1cc(/C=N/NC(=O)C2CCNCC2)cc(Br)c1O,> 100,–,–
O=C(N/N=C/c1cc(Br)ccc1O)c1ccncc1,0.6,–,–
COc1ccc(-c2cc(C(=O)N3CCOCC3)c3ccccc3n2)cc1,–,inactive,–
COc1ccc(-c2cc([C@H](O)[C@@H]3CCCCN3)c3ccccc3n2)cc1 (racemic),–,Active,–

# Second part, led by results:
IC50 (Histone chaperone ASF1A [1]) [µM],Structure (SMILES),inhibition (MDA-MB-231),other results
> 100,O=C(N/N=C/c1cccc(OCCN2CCOCC2)c1)c1ccc(NC(=O)c2ccccc2)cc1,–,–
> 100,COc1cc(C/C=N/NC(=O)c2ccc(NC(=O)c3ccccc3)cc2)cc(Br)c1O,–,–
> 100,COc1cc(/C=N/NC(=O)c2ccccc2)cc(Br)c1O,–,–
> 100,COc1cc(/C=N/NC(=O)c2ccc(NC(=O)c3ccccc3)cc2)ccc1O,–,–
> 12,COc1cc(/C=N/N(C)C(=O)c2ccc(NC(=O)c3ccccc3)cc2)cc(Br)c1O,–,–
> 100,COc1cc(/C=N/NC(=O)Cc2ccc(NC(=O)c3ccccc3)cc2)cc(Br)c1O,–,–
> 100,COc1cc(CCNC(=O)c2ccc(NC(=O)c3ccccc3)cc2)cc(Br)c1O,–,–
> 100,COc1cc(CNNC(=O)c2ccc(NC(=O)c3ccccc3)cc2)cc(Br)c1O,–,–
> 100,COc1cc(/C=N/NC(=O)c2ccc(NC(=O)c3ccccc3)cc2)ccn1,–,–
> 100,COc1cc(/C=N/NC(=O)c2ccc(NC(=O)c3ccccc3)c(COCCN(C)C)c2)cc(Br)c1O,–,–
